According to ChEMBL document CHEMBL4673287, “Synthesis and biological evaluation of novel antipsychotic trans-4-(2-(1,2,4,5-tetrahydro-3H-benzo[d]azepin-3-yl)ethyl)cyclohexan-1-amine derivatives targeting dopamine/serotonin receptor subtypes” (Bioorg Med Chem Lett, 2021):

Experiments:
[1] = molecular target: T1, D(2) dopamine receptor (Homo sapiens, UniProt P14416); experiment: Displacement of [3H]-spiperone from recombinant human D2L receptor expressed in CHO cells; format: cell-based
Method in brief: (§1)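 Eight-concentration displacement curves, two independent experiments in duplicate, value is the mean Ki.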

[2] = molecular target: T2, D(3) dopamine receptor (Homo sapiens, UniProt P35462); experiment: Displacement of [3H]methyl-spiperone from recombinant human D3 receptor expressed in CHO cells; format: cell-based
T2 sequence (P35462 whole entry): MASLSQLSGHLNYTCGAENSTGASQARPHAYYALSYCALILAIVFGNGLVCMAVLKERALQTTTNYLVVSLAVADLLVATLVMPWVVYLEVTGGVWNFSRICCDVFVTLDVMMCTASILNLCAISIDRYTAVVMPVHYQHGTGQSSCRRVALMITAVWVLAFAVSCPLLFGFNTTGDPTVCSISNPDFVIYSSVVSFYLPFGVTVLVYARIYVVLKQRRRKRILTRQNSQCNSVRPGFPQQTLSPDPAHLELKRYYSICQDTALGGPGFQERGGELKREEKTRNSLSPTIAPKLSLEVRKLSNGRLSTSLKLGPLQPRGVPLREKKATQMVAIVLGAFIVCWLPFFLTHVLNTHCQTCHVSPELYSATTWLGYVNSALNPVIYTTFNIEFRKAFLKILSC

[3] = molecular target: T3, 5-hydroxytryptamine receptor 2A (Homo sapiens, UniProt P28223); experiment: Displacement of [3H]ketanserin from recombinant human 5-HT2A receptor expressed in human HEK293 cells at 10 uM relative to control; format: cell-based
T3 sequence (P28223 whole entry): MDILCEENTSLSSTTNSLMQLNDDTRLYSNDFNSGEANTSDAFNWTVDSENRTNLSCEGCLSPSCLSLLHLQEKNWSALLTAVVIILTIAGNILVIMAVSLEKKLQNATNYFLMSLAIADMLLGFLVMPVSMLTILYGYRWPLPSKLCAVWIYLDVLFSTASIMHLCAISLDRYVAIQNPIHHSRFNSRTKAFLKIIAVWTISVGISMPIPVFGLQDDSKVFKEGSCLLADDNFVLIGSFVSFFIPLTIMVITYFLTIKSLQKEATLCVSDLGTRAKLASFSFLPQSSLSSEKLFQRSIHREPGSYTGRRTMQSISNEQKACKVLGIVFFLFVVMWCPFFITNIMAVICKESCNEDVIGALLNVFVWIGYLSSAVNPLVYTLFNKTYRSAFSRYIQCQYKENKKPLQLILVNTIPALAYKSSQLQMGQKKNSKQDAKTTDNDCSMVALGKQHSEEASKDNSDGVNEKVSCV

[4] = molecular target: Adrenergic receptor alpha-1 (Rattus norvegicus) (UniProt P15823+P23944+P43140); experiment: Displacement of [3H]-prazosin from adrenergic alpha1 in rat cerebral cortex at 10 uM relative to control; format: tissue-based
[5] = molecular target: T4, 5-hydroxytryptamine receptor 1A (Homo sapiens, UniProt P08908); experiment: Displacement of [3H]OH-DPAT from recombinant human 5-HT1A receptor expressed in human HEK293 cells; format: cell-based; method in brief: as §1
T4 sequence (P08908 whole entry): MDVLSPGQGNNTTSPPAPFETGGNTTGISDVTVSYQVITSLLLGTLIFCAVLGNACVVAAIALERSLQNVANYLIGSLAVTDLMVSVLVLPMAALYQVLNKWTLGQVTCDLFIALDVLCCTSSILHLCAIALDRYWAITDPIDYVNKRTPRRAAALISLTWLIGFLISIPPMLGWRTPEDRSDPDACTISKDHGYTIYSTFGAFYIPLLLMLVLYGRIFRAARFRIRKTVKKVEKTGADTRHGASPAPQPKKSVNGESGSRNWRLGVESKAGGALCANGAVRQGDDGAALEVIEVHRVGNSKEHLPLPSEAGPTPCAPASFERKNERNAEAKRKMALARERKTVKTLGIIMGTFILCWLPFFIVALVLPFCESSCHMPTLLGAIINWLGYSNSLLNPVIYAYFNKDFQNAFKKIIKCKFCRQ

[6] = molecular target: Histamine H1 receptor (Homo sapiens) (UniProt P35367); experiment: Displacement of [3H]-pyrilamine from human H1 histamine receptor expressed in human HEK293 cells at 10 uM relative to control; format: cell-based
Sequence of Histamine H1 receptor (Homo sapiens) (P35367 whole entry): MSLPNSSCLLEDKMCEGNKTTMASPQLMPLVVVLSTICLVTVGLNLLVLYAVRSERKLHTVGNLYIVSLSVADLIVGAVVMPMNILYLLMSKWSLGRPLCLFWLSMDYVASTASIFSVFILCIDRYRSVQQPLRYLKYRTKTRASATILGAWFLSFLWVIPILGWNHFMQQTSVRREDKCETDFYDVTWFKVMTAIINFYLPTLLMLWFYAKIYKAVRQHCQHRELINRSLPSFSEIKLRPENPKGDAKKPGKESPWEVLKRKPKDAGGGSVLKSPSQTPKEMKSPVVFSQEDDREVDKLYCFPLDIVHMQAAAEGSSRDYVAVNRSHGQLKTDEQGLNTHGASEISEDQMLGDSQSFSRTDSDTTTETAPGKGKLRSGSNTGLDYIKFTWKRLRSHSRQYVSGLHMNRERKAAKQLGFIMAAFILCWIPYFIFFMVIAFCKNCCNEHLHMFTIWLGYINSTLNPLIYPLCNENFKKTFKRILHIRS

[7] = molecular target: T5, 5-hydroxytryptamine receptor 1A (Homo sapiens) (UniProt P08908); experiment: Displacement of [3H]OH-DPAT from recombinant human 5-HT1A receptor expressed in human HEK293 cells at 10 uM relative to control; format: cell-based
T5 sequence (whole entry): T4 sequence (P08908 whole entry)

[8] = molecular target: T1, D(2) dopamine receptor; experiment: Displacement of [3H]-spiperone from recombinant human D2L receptor expressed in CHO cells at 10 uM relative to control; format: cell-based
[9] = molecular target: T2, D(3) dopamine receptor; experiment: Displacement of [3H]methyl-spiperone from recombinant human D3 receptor expressed in CHO cells at 10 uM relative to control; format: cell-based
[10] = test system: Rattus norvegicus; experiment: Antipsychotic activity in orally dosed Sprague-Dawley rat assessed as inhibition of PCP-induced hyperactivity administered 20 mins before PCP stimulation and measured after 1 hr; format: functional, organism-based; details: dose 1-10 mg/kg, time 80.0 min
Method in brief: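 Male Sprague-Dawley rats dosed orally 20 min before PCP (5 mg/kg) injection. Locomotor activity recorded for 1 h after PCP, read as total travel distance. Mean ± standard error of the mean, n = 8-10 per group.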

[11] = Metabolic stability in human liver microsomes assessed as half life; format: ADME, Microsome
[12] = Metabolic stability in human liver microsomes assessed as intrinsic clearance; format: ADME, Microsome; details: read-out: CLH
[13] = molecular target: T3, 5-hydroxytryptamine receptor 2A; experiment: Displacement of [3H]ketanserin from recombinant human 5-HT2A receptor expressed in human HEK293 cells; format: cell-based; method in brief: as §1
[14] = Metabolic stability in rat liver microsomes assessed as intrinsic clearance; format: ADME, Microsome; details: read-out: CLH
[15] = Metabolic stability in rat liver microsomes assessed as half life; format: ADME, Microsome

T1 sequence (P14416 whole entry): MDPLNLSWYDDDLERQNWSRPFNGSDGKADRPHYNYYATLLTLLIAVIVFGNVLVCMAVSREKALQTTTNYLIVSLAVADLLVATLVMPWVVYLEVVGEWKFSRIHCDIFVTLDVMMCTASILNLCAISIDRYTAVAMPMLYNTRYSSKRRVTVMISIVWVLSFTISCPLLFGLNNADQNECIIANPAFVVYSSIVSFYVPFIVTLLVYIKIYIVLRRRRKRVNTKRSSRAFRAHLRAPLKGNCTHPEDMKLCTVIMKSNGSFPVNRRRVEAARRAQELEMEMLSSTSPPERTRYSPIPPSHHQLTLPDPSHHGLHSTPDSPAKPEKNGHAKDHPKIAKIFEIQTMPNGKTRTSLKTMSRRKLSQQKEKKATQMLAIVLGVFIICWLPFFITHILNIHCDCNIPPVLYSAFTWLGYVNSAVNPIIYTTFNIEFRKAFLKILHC

SMILES | Ki [1] [nM] | Ki [2] [nM] | inhibition [3] [%] | inhibition [4] [%] | Ki [5] [nM] | inhibition [6] [%] | also measured
C[C@H]1CN(CC[C@H]2CC[C@H](N3C(=O)[C@@H]4[C@@H]5CC[C@@H](C5)[C@@H]4C3=O)CC2)CCc2ccc(Cl)cc21 | 31.6 | 3.3 | 80.8 | 79.2 | 24.9 |  | 
C[C@H]1CN(CC[C@H]2CC[C@H](NC(=O)C3CC3)CC2)CCc2ccc(Cl)cc21 | 9.8 | 8.2 | 56.6 | 57.6 | 191 | 33.2 | 
CC1CN(CC[C@H]2CC[C@H](NC(=O)N(C)C)CC2)CCc2ccc(Cl)cc21 (mixture of isomers) |  |  | 19.6 | 38 |  | 25.8 | inhibition [7]: 26.9%; inhibition [8]: 54.5%; inhibition [9]: 68%
C[C@H]1CN(CC[C@H]2CC[C@H](NC(=O)[C@@H]3CCCN3)CC2)CCc2ccc(Cl)cc21 | 25.3 | 9.5 | 89 | 75.8 | 74.7 | 60.1 | 
C[C@H]1CN(CC[C@H]2CC[C@H](NC(=O)[C@@H]3CCCO3)CC2)CCc2ccc(Cl)cc21 | 20.6 | 19.1 | 69.6 | 36.4 | 98.3 | 32.2 | 
C[C@H]1CN(CC[C@H]2CC[C@H](NC(=O)N(C)c3ccccc3)CC2)CCc2ccc(Cl)cc21 | 189 | 17.2 | 58.8 | 38.6 |  | 75 | inhibition ([7]; filed as antagonist): 82.3%
C[C@H]1CN(CC[C@H]2CC[C@H](N3C(=O)CCC3=O)CC2)CCc2ccc(Cl)cc21 |  | 191 | 47.4 | 62.1 | 93.4 | 62.4 | inhibition [8]: 79.8%
C[C@H]1CN(CC[C@H]2CC[C@H](NC(=O)N3CCCC3)CC2)CCc2ccc(Cl)cc21 | 6.3 | 1.1 | 87.4 | 60.3 | 5.3 | 56.8 | 
C[C@H]1CN(CC[C@H]2CC[C@H](N3C(=O)[C@H]4CCCC[C@H]4C3=O)CC2)CCc2ccc(Cl)cc21 | 14.1 | 9.3 | 76.9 | 63.2 | 6.6 | 86.1 | 
C[C@H]1CN(CC[C@H]2CC[C@H](N3C(=O)c4ccccc4C3=O)CC2)CCc2ccc(Cl)cc21 | 5.8 |  | 36.3 | 37.2 |  | 40.8 | inhibition [7]: 82.6%; inhibition [9]: 82%
CN1CCN(C2=Nc3cc(Cl)ccc3Nc3ccccc32)CC1 |  |  |  |  |  |  | Activity [10]: Dose-dependent effect
COc1ccc2c(c1)[C@]13CCCC[C@@H]1[C@H](C2)N(C)CC3 [DEXTROMETHORPHAN] |  |  |  |  |  |  | half-life [11]: 23.2 min; microsomal CLint [12]: 59.7 µL/min/mg
CCN(C)C(=O)N[C@H]1CC[C@H](CCN2CCc3ccc(Cl)cc3[C@@H](C)C2)CC1 | 23.9 | 7.2 | 85.9 | 43.5 | 36 | 49.7 | 
C[C@H]1CN(CC[C@H]2CC[C@H](N3C(=O)CC4(CCCC4)CC3=O)CC2)CCc2ccc(Cl)cc21 | 12.1 | 1.2 |  | 60.9 | 4.3 |  | Ki [13]: 16.2 nM
C[C@H]1CN(CC[C@H]2CC[C@H](NC(=O)c3ccco3)CC2)CCc2ccc(Cl)cc21 | 19.3 | 1.8 |  |  | 10.6 |  | 
C[C@H]1CN(CC[C@H]2CC[C@H](NC(=O)N(C)C)CC2)CCc2ccc(Cl)cc21 | 5.9 | 0.5 |  | 44.1 | 14.5 | 59.6 | microsomal CLint [14]: 59.7 µL/min/mg; Ki [13]: 25.6 nM; half-life [11]: 32.7 min; microsomal CLint [12]: 42.4 µL/min/mg; Activity [10]: Dose-dependent effect; half-life [15]: 23.2 min
C[C@H]1CN(CC[C@H]2CC[C@H](NC(=O)C3CCCCC3)CC2)CCc2ccc(Cl)cc21 | 99.3 | 17.5 | 38.2 | 35.3 |  | 36.8 | inhibition [7]: 69.9%
CCCC(=O)N[C@H]1CC[C@H](CCN2CCc3ccc(Cl)cc3[C@@H](C)C2)CC1 | 84 | 8.1 | 52.7 | 18.7 |  | 27 | inhibition [7]: 81.3%
C[C@H]1CN(CC[C@H]2CC[C@H](NC(=O)Nc3ccccc3)CC2)CCc2ccc(Cl)cc21 | 2.8 | 1.5 | 67 | 53.8 |  |  | inhibition ([6]; filed as antagonist): 88.2%
C[C@H]1CN(CC[C@H]2CC[C@H](NC(=O)N3CCOCC3)CC2)CCc2ccc(Cl)cc21 | 2.9 | 1.8 | 50.6 | 48 |  | 33.3 | inhibition [7]: 86.1%
C[C@@H]1CN(CC[C@H]2CC[C@H](NC(=O)N(C)C)CC2)CCc2ccc(Cl)cc21 | 290 | 195 | 72 | 48.3 |  | 46.5 | inhibition [7]: 83.9%
C[C@H]1CN(CC[C@H]2CC[C@H](N3C(=O)[C@@H]4[C@H](C3=O)[C@@H]3C=C[C@H]4C3)CC2)CCc2ccc(Cl)cc21 | 43.7 | 6.9 | 82.8 | 74.4 | 22.8 |  | 
CCN(CC)C(=O)N[C@H]1CC[C@H](CCN2CCc3ccc(Cl)cc3[C@@H](C)C2)CC1 | 91.1 | 15 | 73.6 | 29.1 |  | 69.2 | inhibition [7]: 75.2%
COc1ccc2[nH]c([S+]([O-])Cc3ncc(C)c(OC)c3C)nc2c1 (centres undefined) [OMEPRAZOLE] |  |  |  |  |  |  | microsomal CLint [14]: 193 µL/min/mg; half-life [15]: 38.5 min
